1 compound from ChEMBL document CHEMBL1157912, “Impact of nature and length of linker incorporated in agonists on toll-like receptor 9-mediated immune responses” (J Med Chem, 2010) can be followed below.

Test [1] addresses T1, Toll-like receptor 9 (Homo sapiens) (UniProt Q9NR96).
T1 sequence (whole entry): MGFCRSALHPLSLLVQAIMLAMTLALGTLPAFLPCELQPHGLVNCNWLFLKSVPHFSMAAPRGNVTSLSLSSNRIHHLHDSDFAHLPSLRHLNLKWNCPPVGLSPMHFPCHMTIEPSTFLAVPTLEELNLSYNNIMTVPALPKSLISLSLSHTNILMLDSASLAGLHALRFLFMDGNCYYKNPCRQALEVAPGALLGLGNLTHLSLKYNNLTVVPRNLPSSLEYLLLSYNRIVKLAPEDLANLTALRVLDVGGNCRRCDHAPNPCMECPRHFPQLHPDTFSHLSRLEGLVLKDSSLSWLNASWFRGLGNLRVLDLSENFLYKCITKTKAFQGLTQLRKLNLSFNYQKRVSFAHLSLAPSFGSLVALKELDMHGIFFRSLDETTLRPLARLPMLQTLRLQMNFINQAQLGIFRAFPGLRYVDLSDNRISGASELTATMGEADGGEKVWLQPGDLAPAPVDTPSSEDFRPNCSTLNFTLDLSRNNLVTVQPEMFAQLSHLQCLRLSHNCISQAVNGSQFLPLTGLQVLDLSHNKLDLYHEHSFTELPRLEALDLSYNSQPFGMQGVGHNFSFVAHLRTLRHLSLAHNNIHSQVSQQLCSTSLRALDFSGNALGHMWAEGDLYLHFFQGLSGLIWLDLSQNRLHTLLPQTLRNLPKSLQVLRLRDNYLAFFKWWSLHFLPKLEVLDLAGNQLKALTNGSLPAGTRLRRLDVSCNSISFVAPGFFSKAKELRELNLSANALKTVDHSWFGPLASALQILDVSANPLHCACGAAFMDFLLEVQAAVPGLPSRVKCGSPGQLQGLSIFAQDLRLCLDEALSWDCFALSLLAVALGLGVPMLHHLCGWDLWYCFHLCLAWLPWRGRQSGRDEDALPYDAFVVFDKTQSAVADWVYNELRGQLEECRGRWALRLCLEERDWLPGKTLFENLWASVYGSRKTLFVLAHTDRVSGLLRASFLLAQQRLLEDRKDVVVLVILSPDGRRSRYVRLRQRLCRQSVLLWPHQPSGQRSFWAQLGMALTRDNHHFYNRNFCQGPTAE
The test can be described thus: Induction of TLR9-mediated immune stimulation in human PBMC assessed as MIP1beta production at 2 ug/ml after 24 hrs by luminex multiplex assay (RVb = 0.03 +/- 0.02 ng/ml).

For test [2], the target named is T1, Toll-like receptor 9 (Homo sapiens). The test can be described thus: Induction of TLR9-mediated immune stimulation in human PBMC assessed as RANTES production at 2 ug/ml after 24 hrs by luminex multiplex assay (RVb = 0.05 +/- 0.04 ng/ml).
In test [3] the target is T2, Toll-like receptor 9 (Mus musculus) (UniProt Q9EQU3).
T2 sequence (whole entry): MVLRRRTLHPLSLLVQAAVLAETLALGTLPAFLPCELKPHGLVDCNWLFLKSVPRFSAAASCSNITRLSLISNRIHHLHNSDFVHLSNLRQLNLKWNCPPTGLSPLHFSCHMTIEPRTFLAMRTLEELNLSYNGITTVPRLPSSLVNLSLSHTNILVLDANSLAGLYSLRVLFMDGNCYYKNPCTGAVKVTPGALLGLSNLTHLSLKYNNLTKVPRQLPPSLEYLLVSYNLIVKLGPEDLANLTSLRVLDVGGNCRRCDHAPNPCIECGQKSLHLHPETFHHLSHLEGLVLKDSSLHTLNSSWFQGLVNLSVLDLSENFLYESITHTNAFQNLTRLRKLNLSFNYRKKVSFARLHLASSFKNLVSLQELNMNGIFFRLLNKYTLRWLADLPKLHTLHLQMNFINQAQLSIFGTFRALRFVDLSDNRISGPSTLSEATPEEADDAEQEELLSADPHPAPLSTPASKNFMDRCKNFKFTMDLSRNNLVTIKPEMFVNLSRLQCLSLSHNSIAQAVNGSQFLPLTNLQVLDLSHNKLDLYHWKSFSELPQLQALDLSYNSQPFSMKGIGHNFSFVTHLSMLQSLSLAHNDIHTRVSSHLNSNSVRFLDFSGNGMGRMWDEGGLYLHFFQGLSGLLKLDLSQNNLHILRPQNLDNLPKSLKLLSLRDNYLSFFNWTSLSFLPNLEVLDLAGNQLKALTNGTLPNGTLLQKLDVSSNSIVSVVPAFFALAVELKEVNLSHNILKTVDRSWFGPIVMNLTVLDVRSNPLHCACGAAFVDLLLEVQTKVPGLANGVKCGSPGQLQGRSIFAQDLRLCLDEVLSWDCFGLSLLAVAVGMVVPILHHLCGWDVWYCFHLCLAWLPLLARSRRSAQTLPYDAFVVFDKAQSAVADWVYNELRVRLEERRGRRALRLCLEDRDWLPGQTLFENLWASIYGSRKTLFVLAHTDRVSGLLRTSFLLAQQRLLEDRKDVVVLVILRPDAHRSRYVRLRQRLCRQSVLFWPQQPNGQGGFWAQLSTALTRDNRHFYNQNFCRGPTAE
The test can be described thus: Activation of mouse TLR9 expressed in HEK293 cells assessed as induction of NF-kappaB activity after 18 hrs by SEAP assay. The test is classed as cell-based. The method, boiled down:
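HEK293 cells stably expressing mouse TLR9 were grown in DMEM with 10% heat-inactivated FBS. At 80% confluence they were transiently transfected with a SEAP reporter plasmid (100 ng/well, lipofectamine) for 6 h. Medium was then replaced and agonists were added for 18 h. Supernatant SEAP was read with QuantiBlue substrate at 620-645 nm. Results are expressed as fold NF-κB activity over PBS control.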

For test [4], the target named is T1, Toll-like receptor 9 (Homo sapiens). The test can be described thus: Induction of TLR9-mediated immune stimulation in human PBMC assessed as MCP1 production at 2 ug/ml after 24 hrs by luminex multiplex assay (RVb = 0.08 +/- 0.02 ng/ml).
The target is the same in test [5]. The test can be described thus: Induction of TLR9-mediated immune stimulation in human PBMC assessed as MIP1beta production at 10 ug/ml after 24 hrs by luminex multiplex assay (RVb = 0.03 +/- 0.02 ng/ml).
Test [6] has the same target. The test can be described thus: Induction of TLR9-mediated immune stimulation in human PBMC assessed as IL1Ralpha production at 10 ug/ml after 24 hrs by luminex multiplex assay (RVb = 0.12 +/- 0.03 ng/ml).
For test [7] the target is unchanged. In words: Induction of TLR9-mediated immune stimulation in human PBMC assessed as IL2R production at 10 ug/ml after 24 hrs by luminex multiplex assay (RVb = 0.02 +/- 0.01 ng/ml).
The target is the same in test [8]. In words: Induction of TLR9-mediated immune stimulation in human PBMC assessed as MCP1 production at 10 ug/ml after 24 hrs by luminex multiplex assay (RVb = 0.08 +/- 0.02 ng/ml).
The target of test [9] is T2, Toll-like receptor 9 (Mus musculus). The test can be described thus: Induction of TLR9-mediated IL12 production in C57BL/6 mouse spleen cells after 24 hrs by ELISA. The format is cell-based. The method, boiled down:
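C57BL/6 mouse spleen cells were cultured with agonists at 0.1, 0.3, 1, 3 and 10 μg/mL for 24 h. Secreted IL-12 and IL-6 in the supernatants were measured by ELISA. Values are averages of triplicate wells from one representative of at least two independent experiments.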

Turning to `Cc1cn([C@H]2C[C@H](OCCOCCOCCOCCOCCOCCOP(=O)(S)O[C@H]3C[C@H](n4cc(C)c(=O)[nH]c4=O)O[C@@H]3COP(=O)(S)O[C@H]3[C@@H](O)[C@H](n4ccc(N)nc4=O)O[C@@H]3COP(=O)(S)O[C@H]3C[C@H](n4cc(C)c(=O)[nH]c4=O)O[C@@H]3COP(=O)(S)O[C@H]3C[C@H](n4cc(C)c(=O)[nH]c4=O)O[C@@H]3COP(=O)(S)O[C@H]3C[C@H](n4ccc5c(=O)[nH]c(N)nc54)O[C@@H]3COP(=O)(S)O[C@H]3[C@@H](O)[C@H](n4ccc(N)nc4=O)O[C@@H]3COP(=O)(S)O[C@H]3C[C@H](n4cc(C)c(=O)[nH]c4=O)O[C@@H]3COP(=O)(S)O[C@H]3[C@@H](O)[C@H](n4cnc5c(=O)[nH]c(N)nc54)O[C@@H]3COP(=O)(S)O[C@H]3C[C@H](n4cc(C)c(=O)[nH]c4=O)O[C@@H]3COP(=O)(S)O[C@H]3[C@@H](O)[C@H](n4ccc(N)nc4=O)O[C@@H]3COP(=O)(S)O[C@H]3C[C@H](n4cc(C)c(=O)[nH]c4=O)O[C@@H]3CO)[C@@H](COP(=O)(S)O[C@H]3[C@@H](O)[C@H](n4ccc(N)nc4=O)O[C@@H]3COP(=O)(S)O[C@H]3C[C@H](n4cc(C)c(=O)[nH]c4=O)O[C@@H]3COP(=O)(S)O[C@H]3C[C@H](n4cc(C)c(=O)[nH]c4=O)O[C@@H]3COP(=O)(S)O[C@H]3C[C@H](n4ccc5c(=O)[nH]c(N)nc54)O[C@@H]3COP(=O)(S)O[C@H]3[C@@H](O)[C@H](n4ccc(N)nc4=O)O[C@@H]3COP(=O)(S)O[C@H]3C[C@H](n4cc(C)c(=O)[nH]c4=O)O[C@@H]3COP(=O)(S)O[C@H]3[C@@H](O)[C@H](n4cnc5c(=O)[nH]c(N)nc54)O[C@@H]3COP(=O)(S)O[C@H]3C[C@H](n4cc(C)c(=O)[nH]c4=O)O[C@@H]3COP(=O)(S)O[C@H]3[C@@H](O)[C@H](n4ccc(N)nc4=O)O[C@@H]3COP(=O)(S)O[C@H]3C[C@H](n4cc(C)c(=O)[nH]c4=O)O[C@@H]3CO)O2)c(=O)[nH]c1=O` (some centres undefined), the Activity was 0.11 ng/mL in test [1]; 1.57 ng/mL in test [2]; “Dose-dependent effect” in test [3]; 0.25 ng/mL in test [4]; 0.9 ng/mL in test [5]; 83.9 ng/mL in test [6]. The Activity in test [7] is 0.21 ng/mL; in test [8], 3.31 ng/mL; in test [9], “Dose-dependent effect”.
